From PubChem BioAssay
ZTA counter = ZTA (EBV) inhibition in EBNA-1 counter-screen; P03206; ZTA-DNA binding, fluorescence polarization; inhibition, % at 11 µM; actives 0.15% (n = 320,000); AID 2234; in the data active = inhibition above about 33%
Target sequence (P03206 whole entry, looked up): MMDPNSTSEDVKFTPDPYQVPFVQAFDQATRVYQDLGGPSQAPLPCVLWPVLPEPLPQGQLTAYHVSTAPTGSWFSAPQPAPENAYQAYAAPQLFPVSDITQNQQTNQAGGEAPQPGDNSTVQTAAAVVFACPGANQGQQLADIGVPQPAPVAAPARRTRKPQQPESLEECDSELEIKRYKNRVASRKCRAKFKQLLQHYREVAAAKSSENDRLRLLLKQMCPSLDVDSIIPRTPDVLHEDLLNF
GRIN3A LBD mod = modulators (binders) of human NR3A ligand-binding domain | NR3A LBD differential scanning fluorimetry, Tm shift; 0% = protein alone, 100% = glycine-bound protein | Tm shift relative to glycine control, % at 25 µM | actives 2.5% (n = 340,000);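 active = melting temperature shift of at least 10% of the positive control shift, at one fixed dose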
EBNA-1 inh = blocks EBNA-1 binding to DNA; EBNA-1 DNA binding, fluorescence polarization; inhibition, % at 14.8 µM; actives 0.34% (n = 300,000); in the data active = inhibition above about 28%
DNA FID counter = counter-screen for HCV NS3 helicase inhibitors: DNA intercalator displacement; inhibition, % at 7.9 µM; DNA fluorescent intercalator displacement, fluorescence; actives 0.17% (n = 290,000); in the data active = inhibition above about 37%;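 also: 0% = vehicle and 100% = reference compound; higher means more ethidium bromide displaced from hairpin DNA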
FGF22 binding = shifts melting point of recombinant human FGF22; actives 1.5% (n = 340,000); recombinant FGF22 thermal shift, SYPRO orange fluorescence; percent of sucrose octasulfate shift, DMSO zero; Q9HCT0; activity (Tm shift, normalised), % at 9.99 µM;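 active = mean Tm shift, scaled 0 neutral to 100 positive control, at about 1.3% or above, every replicate too, limit read from the data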
Target sequence (Q9HCT0 whole entry, looked up): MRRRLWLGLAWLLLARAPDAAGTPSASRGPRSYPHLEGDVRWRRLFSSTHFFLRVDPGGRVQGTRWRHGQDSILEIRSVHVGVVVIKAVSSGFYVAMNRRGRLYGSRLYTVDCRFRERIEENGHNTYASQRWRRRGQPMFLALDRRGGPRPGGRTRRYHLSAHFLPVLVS
HCV NS3 hel inh = blocks Hepatitis C virus NS3 helicase unwinding; actives 0.56% (n = 290,000); inhibition, % at 10.9 µM; NS3 helicase DNA unwinding, Cy5 molecular beacon fluorescence; AID 1800;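 active = inhibition above the mean of all tested compounds plus 3 SD, set per campaign, cut at about 35% in these data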;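 also: 0% = DMSO wells and 100% = thioflavine S control wells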
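Control set: DMSO versus 110 µM thioflavine S; Material: NS3 helicase fragment of HCV; Measured by: Cy5 fluorescence at 0 and 60 min, beacon hairpin quenching; Read-out basis: percent inhibition from t60/t0 fluorescence ratio; Times: reaction time 60 min, 25 °C; Repeats: single replicate; Compound dosing: single dose, 10.9 µM nominal final, DMSO 0.8% final.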
Active calls of the source: *; . = not tested or not shown; + = active, no number. Most compounds without a hit are left out; they make up all but 3.6% or so of the library.

SMILES | ZTA counter | GRIN3A LBD mod | EBNA-1 inh | DNA FID counter | FGF22 binding | HCV NS3 hel inh
CC(=O)N(C)C[C@@H]1Oc2cc(C#CCC3CCCC3)ccc2S(=O)(=O)N([C@H](C)CO)C[C@H]1C | . | . | . | . | 0 | .
Fc1cc(Br)ccc1NC(=S)NCCc1ccccc1 | 4 | 30* | -1 | -3 | 1.8* | 11
C(=NN=C(NN=Cc1cccs1)NN=Cc1cccs1)c1cccs1 | . | -17 | . | . | 43* | .
CCCCOc1ccc(/C=N/NC(=O)c2nnn(-c3nonc3N)c2CN2CCCCCC2)cc1 | 8 | 0 | 2 | . | 0 | .
CO[C@H]1CN(C)C(=O)c2cc(NC(=O)Nc3ccccc3F)ccc2OC[C@@H](C)N(CC2CC2)C[C@@H]1C | . | . | . | . | 0 | .
Cc1nc2cc(NC(=O)NCc3ccc4c(c3)OCO4)ccc2o1 | 13 | . | 2 | -8 | . | 11
COc1ccc(OC)c(-c2csc(NC(=O)COC(=O)C3CCC3)n2)c1 | 1 | -2 | . | . | 0 | .
C/C(=N\NC(=O)c1ccc(F)cc1)c1ccc(N2CCOCC2)cc1 | -7 | 0 | 6 | -4 | 1 | 7
O=C(O)C[C@@H]1CC[C@H](NC(=O)Nc2cc(F)ccc2F)[C@@H](CO)O1 | . | . | . | . | 0 | .
NS(=O)(=O)c1ccc(NC(=O)Cc2cccs2)cc1 | . | -1 | . | -1 | 0 | 2
CCCNC(=O)C[C@@H]1CC[C@@H]2[C@H](COc3ccc(NC(=O)Nc4cccc(C)c4)cc3C(=O)N2C)O1 | . | . | . | . | 0 | .
COc1ccc(Cn2c(O)c(C=Nc3ccc(O)cc3)c3ccccc3c2=O)cc1 | -8 | 23* | 14 | -3 | . | -2
O=c1[nH]c(C2CCN(S(=O)(=O)c3ccc4c(c3)OCCO4)CC2)nc2c1nnn2Cc1cccc(F)c1 | 6 | -2 | -9 | -46 | 0 | -9
CN(C)c1nn2c(-c3ccccc3)nnc2o1 | . | . | . | . | 43* | .
CN(C)CCCNc1cc(C(C)(C)C)nc2c(-c3ccccc3)cnn12 | 18 | 0 | -1 | 48* | 0 | -39
COc1ccc(C)cc1Nc1n[n+](-c2ccccc2)c(-c2ccc(SC)cc2)s1 | -10 | 27* | 1 | 14 | 0 | -30
COc1ccc2c(COC(=O)CC3Sc4ccccc4NC3=O)cc(=O)oc2c1 (stereo not given) | -7 | -6 | 8 | -12 | 44* | 16
C[C@@H]1CN([C@@H](C)CO)C(=O)c2cc(NC(=O)Nc3ccc(C(F)(F)F)cc3)ccc2O[C@@H]1CN(C)S(=O)(=O)c1ccc(F)cc1 | . | . | . | . | 0 | .
COC(=O)COc1cccc(NS(=O)(=O)c2ccc(NC(C)=O)cc2)c1 | 0 | 14* | -2 | -1 | 0 | -1
C[C@@H]1CN([C@H](C)CO)C(=O)c2cccc(NC(=O)C3CCOCC3)c2O[C@H]1CN(C)Cc1ccccc1 | . | . | . | . | 0 | .
Cc1nc(-c2ccc3c(c2)CCC(=O)N3)cs1 | -16 | 1 | -8 | -3 | 0 | 1
COCC#Cc1cnc2c(c1)C(=O)N([C@@H](C)CO)C[C@@H](C)[C@@H](CN(C)C(=O)c1ccc3c(c1)OCO3)O2 | . | . | . | . | 0 | .
CC(C)NC(=O)NCC[C@H]1CC[C@H](NC(=O)CN(C)C)[C@@H](CO)O1 | . | . | . | . | 0 | .
Fc1ccc(CCNC(=S)Nc2ccc(F)cc2)cc1 | -5 | 19* | -3 | 3 | 0 | -10
Cc1cccc(C(=O)Nc2ccc(O)c3c(=O)cc(-c4ccccc4Cl)oc23)c1 | 7 | 1 | 6 | -4 | 45* | -2
SMILES | ZTA counter | GRIN3A LBD mod | EBNA-1 inh | DNA FID counter | FGF22 binding | HCV NS3 hel inh
C[C@@H]1CN([C@H](C)CO)C(=O)c2cc(NC(=O)Nc3ccccc3)ccc2O[C@@H](C)CCCCO[C@H]1CN(C)Cc1ccccc1 | . | . | . | . | 0 | .
COc1ccc(-c2cc(-c3ccc(Cl)cc3)n[nH]2)c(O)c1 | 4 | 49* | 0 | -2 | 0 | 1
CC1(Cc2ccccc2C#N)C(=O)Nc2cc(-c3ccccc3Cl)ccc21 (stereo not given) | . | . | . | . | 0 | .
COc1ccc(-c2csc(Nc3ccc(C)cn3)n2)cc1 | -4 | 16* | -4 | -3 | 61* | -11
O=C(c1ccccc1)N1Cc2ccccc2[C@H]2OC(c3ccc(OCCCO)cc3)=N[C@@]2(CCS(=O)(=O)c2ccccc2)C1=O | . | . | . | . | 0 | .
CC(=O)Oc1ccc(-c2csc(Nc3ccc(Cl)cn3)n2)cc1 | 0 | 32* | 6 | -13 | 0 | -1
CCOc1c(C#N)c(C#N)c2nc(C)cc(C)n12 | 17 | 14* | -5 | 0 | . | 4
COc1ccc(NC(=O)[C@@H]2CC=C[C@@H]3CCN(C4CCCCC4)C(=O)[C@@H]32)cc1 | -10 | 12* | -7 | . | . | .
NC(N)=Nc1nc(-c2ccccc2)c2ccccc2n1 | -13 | 0 | -26 | 14 | 0 | -24
O=C(Nc1cccc(NC(=O)c2cccs2)c1)c1ccc(Br)o1 | -7 | 16* | 2 | -11 | 0 | -6
O=C(CNc1cccc(C(F)(F)F)c1)N/N=C/c1cn(-c2ccccc2)nc1-c1ccccc1 | 15 | 34* | 15 | -12 | 0 | 11
O=C(Nc1ccc(Cl)cc1)Nc1nc(-c2ccccc2O)cs1 | -3 | 26* | -2 | -1 | 0 | 3
CS(=O)(=O)Nc1ccc2c(c1)[C@H]1C[C@H](CC(=O)N3CCOCC3)O[C@@H](CO)[C@H]1O2 | . | . | . | . | 0 | .
CCCN1CNC(=S)N(c2ccccc2C)C1 | 0 | -1 | 4 | -8 | 43* | 4
COC(=O)C[C@@H]1C[C@@H]2c3cc(NC(=O)CC4CC4)ccc3O[C@@H]2[C@@H](CO)O1 | . | . | . | . | 0 | .
CCCNC(=O)Nc1ccc2c(c1)C(=O)N(C)C[C@@H](OC)[C@@H](C)CN(C(C)=O)[C@@H](C)CO2 | . | . | . | . | 0 | .
COc1ccc(CNC(=O)CSc2nc(C)cs2)cc1 | 5 | -2 | 4 | 13 | 43* | 11
O=C(NNC(=S)Nc1ccc(Cl)cc1Cl)c1ccc(N2CCOCC2)c([N+](=O)[O-])c1 | -6 | 24* | -2 | -9 | 1 | -9
COc1ccc(CNC(=O)c2cc(-c3cc(C)cc(C)c3O)n[nH]2)cc1 | 2 | -1 | 8 | -17 | 0 | 4
CCCc1nn2c(-c3ccccc3)nnc2o1 | . | . | . | . | 43* | .
O=c1[nH]c2cc([N+](=O)[O-])ccc2c2ccccc12 | . | -1 | . | . | 0 | .
Cc1noc(C)c1S(=O)(=O)Nc1ccc2c(c1)CC(=O)N([C@H](C)CO)C[C@H](C)[C@@H](CN(C)S(=O)(=O)c1ccccc1)O2 | . | . | . | . | 0 | .
NC(=O)c1ccsc1NC(=O)CSc1nnc(Nc2ccccc2)s1 | 3 | -1 | 6 | -6 | 1.5* | 1
Cc1ccc(S(=O)(=O)Nc2ccc3c(c2)CC(=O)N([C@H](C)CO)C[C@@H](C)[C@@H](CN(C)C(=O)Nc2c(C)noc2C)O3)cc1 | . | . | . | . | 0 | .
CC(Oc1ccc(Br)cc1)c1nc2c3ccccc3nc(=S)n2[nH]1 (stereo not given) | 0 | -3 | 6 | 2 | 0 | 14
